High-throughput results: PubChem, Johns Hopkins Ion Channel Center
Rows were chosen to be rich in hits. Some 3.5% of all compounds tested hit in one or more screens of this group.
MrgX1 allo act = allosterically activates human MrgX1 receptor signaling; MrgX1-HEK293, Fluo-4 calcium flux, FDSS; active compounds read high; B-score at 10 µM; 310,000 tested, 0.63% active; AID 588675; Q96LB2;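 active = plate-corrected calcium response at least 3 library SD above typical, normal starting fluorescence, not activating the receptor alone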;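 note: compound read alongside a low EC10 to EC30 dose of BAM8-22 agonist; peak minus trough fluorescence over baseline measured at the second addition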
Target sequence (Q96LB2 whole entry, looked up): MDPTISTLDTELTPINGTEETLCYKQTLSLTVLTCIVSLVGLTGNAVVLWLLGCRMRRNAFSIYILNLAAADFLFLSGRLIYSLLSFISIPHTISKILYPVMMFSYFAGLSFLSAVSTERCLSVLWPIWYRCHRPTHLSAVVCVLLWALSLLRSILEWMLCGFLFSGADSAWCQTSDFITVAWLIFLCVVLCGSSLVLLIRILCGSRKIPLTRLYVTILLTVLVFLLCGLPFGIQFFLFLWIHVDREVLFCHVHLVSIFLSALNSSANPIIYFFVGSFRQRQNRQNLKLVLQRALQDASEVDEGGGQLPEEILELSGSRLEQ
RGS4 inh = human RGS4 inhibition | 310,000 tested, 0.45% active | HEK293 M3R/RGS4 inducible, Fluo-4 calcium flux; active compounds read high; triggered by carbachol at its EC20 | P49798 | B-score at 10 µM;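 active = B-score, a plate-corrected calcium signal, over three deviations above library mean, with baseline fluorescence within five deviations of library mean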;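 note: RGS4 expression induced by doxycycline in cells with stable M3 receptor; B-score is computed from the integrated fluorescence ratio over baseline after carbachol; higher B-score means a larger calcium signal and so more RGS4 inhibition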
Target sequence (P49798 whole entry, looked up): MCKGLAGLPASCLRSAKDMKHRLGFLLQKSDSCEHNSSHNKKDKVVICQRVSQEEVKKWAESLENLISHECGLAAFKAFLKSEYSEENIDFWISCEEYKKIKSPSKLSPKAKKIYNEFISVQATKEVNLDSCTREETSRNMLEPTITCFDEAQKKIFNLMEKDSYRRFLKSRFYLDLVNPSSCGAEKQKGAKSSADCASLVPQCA
RGS4 act = RGS4 potentiation or activation; B-score at 10 µM; HEK293 M3R/inducible RGS4, carbachol calcium flux Fluo4; active compounds read low; 310,000 tested, 0.92% active;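 active = B-score of the integrated calcium signal more than 4 SD below the library mean, with starting fluorescence not abnormally high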;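 note: negative B-score means reduced calcium response which marks RGS4 activation or potentiation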
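Test system: HEK293 cells with stable M3R and inducible RGS4; also added: carbachol at ECmax as muscarinic agonist stimulus; schedule: dye loading 30 min 37 °C, buffer rest 30 min RT; technique: kinetic calcium fluorescence imaging with Fluo4-AM dye, 2 µM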
MrgX1 antag = blocks BAM8-22 activation of human MrgX1 receptor; MRGX1-HEK293 calcium flux, Fluo-4, BAM8-22 antagonism; active compounds read low; Q96LB2; 310,000 tested, 1.3% active; B-score at 10 µM;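 active = calcium-response B-score plate-corrected more than 3 library SD below zero, starting fluorescence within 5 deviations, no agonist response on first addition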;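 note: peak minus trough fluorescence over baseline after final BAM8-22 challenge near maximal dose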
MrgX1 agonist = activates human MrgX1 receptor signaling; 310,000 tested, 0.44% active; Q96LB2; MrgX1-HEK293 cells, Fluo-4 calcium fluorescence, agonist mode; active compounds read high; B-score at 10 µM;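 active = calcium response B-score plate-corrected fluorescence ratio at least 3 library SD, with starting fluorescence B-score inside 5 SD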
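Material: HEK293 cells stably expressing human MrgX1 receptor | Quantity: 15,000 cells per well | Times: Cells plated overnight, dye loaded 0.5 h 37 °C, 0.5 h room temperature | Measured by: Kinetic Fluo-4 NW fluorescence of intracellular calcium | Control set: Positive and negative controls per plate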
MrgX1 PAM conf = confirmation of human MrgX1 receptor positive allosteric modulators. shares compounds with MrgX1 allo act. activation (ratio percentage), % at 10 µM. MrgX1-HEK293, Fluo-4 calcium fluorescence, FDSS. 1,200 tested, 13% active;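 active = ratio at least 3 SD above the weak peptide control, stable starting fluorescence, no direct agonism earlier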;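 note: compound followed by low BAM8-22 agonist challenge near EC20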
HEK293 Ca flux = MrgX1 antagonist counter-screen hit in parental HEK293 cells; shares compounds with MrgX1 antag; Fluo-4 calcium fluorescence, FDSS; fluorescence ratio F(max-min)/F0 at 10 µM; 4,000 tested, 2% active; AID 624111;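 active = duplicate-averaged calcium fluorescence ratio at least three times the standard deviation of buffer wells, a nonspecific response in parental cells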
HEK293 Ca counter = activity in parental HEK293 cells without MrgX1; shares compounds with MrgX1 antag; parental HEK293 calcium flux, Fluo-4 fluorescence ratio; active compounds read high; fluorescence ratio F(max-min)/F0 at 10 µM; 4,000 tested, 0.4% active;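 active = calcium fluorescence ratio, averaged over duplicates, at least 3 SD of the buffer-well ratio, meaning a nonspecific response in receptor-free cells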;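 note: untransfected parental HEK293 lacking MrgX1 used as counterscreen for MrgX1 allosteric activators; fluorescence change taken during the second addition on a kinetic imager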
HEK293 Ca cntr2 = MrgX1 activator counter-screen hit in parental HEK293 cells. shares compounds with MrgX1 antag. Fluo-4 calcium fluorescence (FDSS); active compounds read high. fluorescence ratio F(max-min)/F0 at 10 µM. 4,000 tested, 8.7% active. AID 624115;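 active = calcium fluorescence ratio at least three times the spread of buffer wells, meaning a non-specific response in parental cells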
An asterisk follows results filed as active; i = inactive; · = no result given.

SMILES	MrgX1 allo act	RGS4 inh	RGS4 act	MrgX1 antag	MrgX1 agonist	MrgX1 PAM conf	HEK293 Ca flux	HEK293 Ca counter	HEK293 Ca cntr2
Cc1cc(/C=C2/SC(=S)N(c3cccc(Cl)c3)C2=O)c(C)n1-c1cccnc1	19*	i	i	i	i	i	i	i	i
COc1ccc(-c2[nH]ncc2-c2cnn(-c3ccccc3)c2)c(O)c1	9.4*	i	i	i	i	i	i	i	i
CC1Sc2ccc(Cl)cc2-c2nc(N)ncc21 (centres undefined)	11*	i	i	i	i	i	i	i	i
Cc1nn(CC(C)C(=O)N2CCN(S(=O)(=O)c3ccc(Cl)cc3)CC2)c(C)c1C (centres undefined)	i	i	i	i	i	·	·	·	·
N#CCSc1nnc(COc2ccc3ccccc3c2)o1	25*	i	i	i	i	i	i	i	i
Cc1ccc(Cn2ccnc2C(=O)Nc2ccccc2)cc1	9.7*	i	i	i	i	i	i	i	i
O=C(NC(=S)Nc1ccccc1N1CCOCC1)c1ccccc1F	i	i	i	i	i	·	·	·	·
COc1ccc(C(C)NC(=S)NCc2ccc(F)cc2)cc1 (centres undefined)	i	i	i	i	i	·	·	·	·
COc1ccc(OC)c(NC(=O)CCN2CC(C)CC(C)C2)c1 (centres undefined)	i	i	i	i	i	·	·	·	·
COc1ccc(NC(=O)c2nc[nH]c2C(=O)N2CCC(C)CC2)cc1	8.2*	i	i	i	i	i	i	i	i
COC(=O)c1c(C(=O)OC)c(-c2cccc(Cl)c2)n2c1CS(=O)(=O)C2	i	i	i	i	i	·	·	·	·
C#CCCOC(=O)N1C2=NC(C(=O)OC)=C(C(=O)OC)[C@@H]3N(CC=C)c4ccccc4[C@]23C[C@H]1C(=O)OC	i	i	i	i	i	·	·	·	·
COC(=O)c1sccc1NC(=O)c1cc(-c2cc(C)ccc2C)nc2ccccc12	i	i	i	i	i	·	·	·	·
Cc1cc(/C=C2\C(=N)N3C(SCc4ccccc4)=NSC3=NC2=O)c(C)n1Cc1ccccc1	i	i	i	i	i	·	·	·	·
COc1cccc(NC(=O)c2ccc(C(=O)c3ccccc3)o2)c1	i	i	i	i	i	·	·	·	·
Cc1nn(C(=O)c2cccs2)c(N)c1-c1ccccc1	9.3*	i	i	i	i	i	i	i	i
COCc1cc(Sc2ccc(Cl)cc2)nc(C)n1	8.4*	i	i	i	i	i	i	i	i
COc1ccc2nc(NC(=O)C3COc4ccccc4O3)sc2c1 (centres undefined)	i	i	i	i	i	·	·	·	·
COC(=O)c1ccc(CC(=O)c2nc3ccccc3s2)cc1	i	i	i	i	i	·	·	·	·
COc1ccc(NC(=O)c2cc3c(=O)n4ccccc4nc3n2C)cc1OC	i	i	i	i	i	·	·	·	·
CCCn1nnnc1NC(=O)c1cc(Cl)ccc1Cl	i	i	i	i	i	·	·	·	·
Cc1ccc2oc(-c3cc(NC(=O)c4ncn[nH]4)ccc3O)nc2c1	i	i	i	i	i	·	·	·	·
COc1cccc(Nc2ncccc2C(=O)Nc2ccccc2)c1	7.6*	i	i	i	i	i	i	i	i
Cc1cc(F)ccc1NC(=O)c1cnccn1	11*	i	i	i	i	i	i	i	i
Cn1cccc1-c1nc2ccc(NC(=O)c3ccccc3)cc2[nH]1	7.2*	i	i	i	i	39%*	i	i	i
SMILES	MrgX1 allo act	RGS4 inh	RGS4 act	MrgX1 antag	MrgX1 agonist	MrgX1 PAM conf	HEK293 Ca flux	HEK293 Ca counter	HEK293 Ca cntr2
Cc1cccc(C(=O)NC(=S)Nc2ccccc2C(=O)O)c1	i	i	i	i	i	·	·	·	·
CCOc1cccc(NC(=O)CSc2nncn2N)c1	7.4*	i	i	i	i	i	i	i	i
COc1ccccc1NC(=O)NNC(=O)c1ccc2c(c1)NC(=O)C(C)(C)O2	20*	i	i	i	i	i	i	i	i
CC(CNC(=O)CN1C(=O)c2cccnc2Oc2ccc(Cl)cc21)c1ccccc1 (centres undefined)	12*	i	i	i	i	i	i	i	i
Cc1ccc(NC(=O)c2nc[nH]c2C(=O)N2CCC(C)CC2)cc1	9.1*	i	i	i	i	i	i	i	i
COc1cccc(C(=O)/C=C/Nc2ccc(S(=O)(=O)Nc3cc(OC)nc(OC)n3)cc2)c1	20*	i	i	i	i	i	i	i	i
CCN(C(=O)COC(=O)c1cc(=O)c2ccccc2o1)c1c(N)n(Cc2ccccc2)c(=O)[nH]c1=O	i	i	i	i	i	·	·	·	·
NS(=O)(=O)c1ccc(NC(=O)COC(=O)c2cc3ccccc3cc2O)cc1	i	i	i	i	i	·	·	·	·
COc1ccc(NC(=O)c2ccco2)cc1NC(=O)c1ccccc1[N+](=O)[O-]	i	i	i	i	i	·	·	·	·
Cc1c(C(=O)c2ccccc2)oc2ccc3ccccc3c12	13*	i	i	i	i	i	i	48*	i
CCN(CC)C(=S)SCc1csc(CC(=O)Nc2ccccc2C)n1	9.8*	i	i	i	i	i	i	i	i
CCC1ON(c2ccccc2)C2c3nc4ccccc4n3CC12 (centres undefined)	i	i	i	i	i	·	·	·	·
CNC(=O)[C@H]1O[C@@H](n2cnc3c(NCc4cccc(I)c4)ncnc32)[C@H](O)[C@@H]1O	10*	·	·	i	i	i	i	i	i
CCOC(=O)Cc1csc(NC(=O)Nc2ccc(Cl)cc2)n1	i	i	i	i	i	·	·	·	·
Cc1ccc(C(=O)Nc2ncnc3sc4c(c23)CCCCC4)cc1	6.7*	i	i	i	i	8.1%*	i	i	i
